Test results from ChEMBL document CHEMBL4304784, “Discovery of new potent dual sigma receptor/GluN2b ligands with antioxidant property as neuroprotective agents” (Eur J Med Chem, 2019).
pKi: −log10 of the molar value. Converted amounts (≈) assume the structure as drawn.

Columns and labels:
[1] = Cytotoxicity against human SH-SY5Y cells assessed as cell viability at 100 uM incubated for 48 hrs by MTT assay (reference value: 100 +/- 12.00%); format: cell-based; conditions: read-out: Activity
Method in brief: (§1)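 Cells kept in DMEM Glutamax with 10% FBS and antibiotic/antimycotic at 37 °C, 5% CO2. Plated at 2x10^3 cells/well 24 h before dosing. Compounds taken from DMSO and diluted in medium, final DMSO ≤1.0%. Exposure 48 h, then MTT added for 4 h at 37 °C. Read as A595 minus A655. Triplicates, at least three independent experiments, mean ± SEM.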

[2] = Cytotoxicity against human HeLa cells assessed as cell viability at 10 uM incubated for 48 hrs by MTT assay relative to control; format: cell-based; conditions: read-out: Activity; method in brief: as §1
[3] = Cytotoxicity against human HeLa cells assessed as cell viability at 50 uM incubated for 48 hrs by MTT assay relative to control; format: cell-based; conditions: read-out: Activity; method in brief: as §1
[4] = Antioxidant activity assessed as ABTS radical scavenging activity incubated for 40 mins; format: functional
Method in brief: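 Test compound at 0.05, 0.1, 0.2 and 0.4 mg/mL (200 µL) added to 1.8 mL ethanolic ABTS 7mM. Incubated 40 min at room temperature, absorbance read at 735 nm against ABTS solution. Percent inhibition computed from absorbances and used to derive IC50. Triplicate, mean ± SEM; ascorbic acid as reference.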

[5] = Selectivity ratio of Ki for sigma2 receptor in rat liver membranes to Ki for GluN1a/GluN2B (unknown origin) expressed in mouse L(tk-) cell membranes; format: cell-based
[6] = Cytotoxicity against human Hep3B cells assessed as decrease in cell viability incubated for 48 hrs by MTT assay; format: cell-based, Hep 3B2; conditions: read-out: LD50
Method in brief: (§2)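 Cells kept in DMEM Glutamax with 10% FBS and antibiotic/antimycotic at 37 °C, 5% CO2. Seeded 24 h before dosing (SH-SY5Y at 2x10^3 cells/well). Compounds in DMSO serially diluted in medium, final DMSO 1.0%, exposure 48 h. MTT added for 4 h at 37 °C, read A595 minus A655. LD50 from linear regression of dose-log response curves; triplicates, three experiments, mean ± SEM.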

[7] = Cytotoxicity against human SH-SY5Y cells assessed as decrease in cell viability incubated for 48 hrs by MTT assay; format: cell-based; conditions: read-out: LD50; method in brief: as §2
[8] = Cytotoxicity against human HeLa cells assessed as decrease in cell viability incubated for 48 hrs by MTT assay; format: cell-based; conditions: read-out: LD50; method in brief: as §2
SH-SY5Y = experiment: Neuroprotective activity against H2O2-induced toxicity in human SH-SY5Y cells assessed as cell viability at 25 uM pretreated for 48 hrs followed by H2O2 challenge and measured after 4 hrs by MTT assay (reference value: 18 +/- 2.64%); format: functional; conditions: read-out: Activity
[9] = Cytotoxicity against human SH-SY5Y cells assessed as cell viability at 50 uM incubated for 48 hrs by MTT assay (reference value: 100 +/- 12.00%); format: cell-based; conditions: read-out: Activity; method in brief: as §1
[10] = Cytotoxicity against human Hep3B cells assessed as cell viability at 10 uM incubated for 48 hrs by MTT assay relative to control; format: cell-based, Hep 3B2; conditions: read-out: Activity; method in brief: as §1
[11] = Antioxidant activity assessed as H2O2 radical scavenging activity; format: functional
Method in brief: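 Compounds at 0.05, 0.1, 0.2 and 0.4 mg/mL in phosphate buffer pH 7.4. 0.353 mL of 4 mM H2O2 in phosphate buffer added to 2.0 mL of each solution, absorbance read at 239 nm. Percent inhibition calculated from absorbances relative to control. Triplicate, mean ± SEM.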

[12] = Cytotoxicity against human HeLa cells assessed as cell viability at 100 uM incubated for 48 hrs by MTT assay relative to control; format: cell-based; conditions: read-out: Activity; method in brief: as §1
[13] = Cytotoxicity against human Hep3B cells assessed as cell viability at 25 uM incubated for 48 hrs by MTT assay relative to control; format: cell-based, Hep 3B2; conditions: read-out: Activity; method in brief: as §1
[14] = Cytotoxicity against human SH-SY5Y cells assessed as cell viability at 25 uM incubated for 48 hrs by MTT assay (reference value: 100 +/- 12.00%); format: cell-based; conditions: read-out: Activity; method in brief: as §1
[15] = target: T1, Glutamate NMDA receptor; GRIN1/GRIN2B (Homo sapiens, UniProt Q05586+Q13224); experiment: Displacement of [3H]ifenprodil from GluN1a/GluN2B (unknown origin) expressed in mouse L(tk-) cell membranes after 120 mins by solid scintillation counting method
Method in brief: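 Membranes (about 20 μg protein) from mouse L(tk-) cells stably carrying GluN1a/GluN2B, induced with 4 μM dexamethasone and 4 μM ketamine for 24 h. Incubated with 5 nM [3H]ifenprodil in 5 mM TRIS/1 mM EDTA pH 7.5 at 37 °C, 120 min. Non-specific binding defined with 10 μM ifenprodil.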

[16] = target: Sigma non-opioid intracellular receptor 1 (Cavia porcellus, UniProt Q60492); experiment: Displacement of [3H]-(+)-pentazocine from sigma1 receptor in guinea pig brain cortex membranes incubated for 120 mins by solid scintillation counting method; format: cell membranes
Method in brief: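 Guinea pig brain cortex membranes (about 100 µg protein) with 2 nM [3H]-(+)-pentazocine in 50 mM TRIS pH 7.4 at 37 °C. Non-specific binding defined with 10 µM unlabeled (+)-pentazocine. Six concentrations, 10^-5 to 10^-10 M, in duplicate. 120 min with shaking, filtration, solid scintillator counting.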

[17] = Cytotoxicity against human SH-SY5Y cells assessed as cell viability at 10 uM incubated for 48 hrs by MTT assay (reference value: 100 +/- 12.00%); format: cell-based; conditions: read-out: Activity; method in brief: as §1
[18] = Cytotoxicity against human Hep3B cells assessed as cell viability at 50 uM incubated for 48 hrs by MTT assay relative to control; format: cell-based, Hep 3B2; conditions: read-out: Activity; method in brief: as §1
[19] = target: T2, Sigma intracellular receptor 2 (Rattus norvegicus, UniProt Q5U3Y7); experiment: Displacement of [3H]-di-o-tolylguanidine from sigma2 receptor in rat liver membranes in the presence of sigma1 receptor ligand (+)-pentazocine incubated for 120 mins by scintillation counting method; format: cell membranes
T2 sequence (Q5U3Y7 whole entry): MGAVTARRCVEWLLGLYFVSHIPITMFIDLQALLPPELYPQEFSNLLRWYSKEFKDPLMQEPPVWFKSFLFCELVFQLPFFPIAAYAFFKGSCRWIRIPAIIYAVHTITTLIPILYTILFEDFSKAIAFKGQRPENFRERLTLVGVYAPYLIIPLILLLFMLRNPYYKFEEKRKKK
Method in brief: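 Rat liver membranes (about 100 µg protein) with 3 nM [3H]di-o-tolylguanidine in 50 mM TRIS pH 8.0 containing 500 nM (+)-pentazocine, at rt. Non-specific binding defined with 10 µM unlabeled DTG. Concentrations 10^-5 to 10^-10 M, in duplicate. 120 min, filtration, scintillation counting. Three independent experiments, mean ± SEM.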

[20] = Cytotoxicity against human HeLa cells assessed as cell viability at 25 uM incubated for 48 hrs by MTT assay relative to control; format: cell-based; conditions: read-out: Activity; method in brief: as §1
[21] = Selectivity ratio of Ki for sigma1 receptor in guinea pig brain membranes to Ki for sigma2 receptor in rat liver membranes; format: cell membranes
[22] = Cytotoxicity against human Hep3B cells assessed as cell viability at 100 uM incubated for 48 hrs by MTT assay relative to control; format: cell-based, Hep 3B2; conditions: read-out: Activity; method in brief: as §1
[23] = target: T1, Glutamate NMDA receptor; GRIN1/GRIN2B; experiment: Potency index, ratio of ifenprodil Ki to test compound Ki for displacement of [3H]ifenprodil from GluN1a/GluN2B (unknown origin) expressed in mouse L(tk-) cell membranes

Sequence of Sigma non-opioid intracellular receptor 1 (Q60492 whole entry): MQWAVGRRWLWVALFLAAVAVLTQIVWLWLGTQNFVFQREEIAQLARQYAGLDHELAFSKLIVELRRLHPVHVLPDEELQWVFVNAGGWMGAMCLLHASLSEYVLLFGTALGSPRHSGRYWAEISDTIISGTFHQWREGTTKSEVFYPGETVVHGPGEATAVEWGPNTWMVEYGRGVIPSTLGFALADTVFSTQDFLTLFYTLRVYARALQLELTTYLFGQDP

| Structure (SMILES) | viability at 48 h, 100 µM [1] [%] | viability at 48 h, 10 µM [2] [%] | viability at 48 h, 50 µM [3] [%] | IC50 [4] [µg/mL] | Ratio Ki [5] | CC50 at 48 h [6] [µM] | CC50 at 48 h [7] [µM] | CC50 at 48 h [8] [µM] | viability at 25 µM (SH-SY5Y) [%] | viability at 48 h, 50 µM [9] [%] | viability at 48 h, 10 µM [10] [%] | IC50 [11] [µg/mL] | viability at 48 h, 100 µM [12] [%] | viability at 48 h, 25 µM [13] [%] | viability at 48 h, 25 µM [14] [%] | pKi [15] | pKi [16] | viability at 48 h, 10 µM [17] [%] | viability at 48 h, 50 µM [18] [%] | pKi [19] | other results |
| --- | --- | --- | --- | --- | --- | --- | --- | --- | --- | --- | --- | --- | --- | --- | --- | --- | --- | --- | --- | --- | --- |
| COc1cc2c(cc1OC)CN(CCCCN1C(=O)CCc3ccccc31)CC2 | 37 | 80 | 71 | 12.35 (≈ 31.3 µM) | 3.7 | 67 | 36 | 83 | 73 | 68 | 75 | 15.37 (≈ 39 µM) | 42 | 70 | 77 to 84 | 7.92 | 6.94 | 71 | 62 | 7.35 | viability at 48 h, 25 µM [20]: 79%; Ratio Ki [21]: 2.6; viability at 48 h, 100 µM [22]: 30% |
| O=C1CCc2ccccc2N1CCCCN1CCN(C2CCCCC2)CC1 | 99 | 83 | 79 | 35.79 (≈ 96.8 µM) | 0.75 | 81 | 493 | 265 | 105 | 86 | 106 | 38.29 (≈ 104 µM) | 94 | 70 | 81 to 111 | 8.70 | 7.68 | 91 | 48 | 8.82 | Ratio Ki [23]: 5; viability at 48 h, 25 µM [20]: 75%; Ratio Ki [21]: 14; viability at 48 h, 100 µM [22]: 52% |
| COc1cc2c(cc1OC)CN(CCCCn1nc(-c3ccccc3)oc1=O)CC2 | 95 | 84 | 81 | 20.95 (≈ 51.2 µM) | 32 | 70 | 77 | 69 | 88 | 96 | 85 | 27.63 (≈ 67.5 µM) | 39 | 75 | 80 to 94 | 7.57 | 5.80 | 97 | 58 | 6.06 | viability at 48 h, 25 µM [20]: 82%; Ratio Ki [21]: 1.8; viability at 48 h, 100 µM [22]: 25% |
